Measured values: ChEMBL document CHEMBL5038571, “Design and Synthesis of EZH2-Based PROTACs to Degrade the PRC2 Complex for Targeting the Noncatalytic Activity of EZH2” (J Med Chem, 2021)
Active and inactive are the calls of the source. The rule behind the calls is not given here.

How the values were obtained:
[1] = biological target: Histone-lysine N-methyltransferase EZH2 (Homo sapiens, UniProt Q15910); assay type: cell-based, Sf9
[2] = biological target: T1, Protein cereblon/Histone-lysine N-methyltransferase EZH2 (Homo sapiens) (UniProt Q15910+Q96SW2); assay: PROTAC activity at CRBN E3 ligase/EZH2 in PRC2 complex in human WSUDLCL2 cells assessed as reduction in H3K27me3 level at 1 uM incubated for 48 hrs by Western blot analysis; assay type: cell-based
Procedure, shortened: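 WSU-DLCL-2 cells treated 48 h (1 μM for the single-concentration screen), lysed; SDS-PAGE, nitrocellulose transfer, 5% milk block, primary antibody 4 °C overnight, chemiluminescence. Bands quantified by densitometry, normalized to GAPDH, expressed relative to DMSO-treated cells; mean ± SD of three independent experiments, t-test.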

[3] = biological target: T1, Protein cereblon/Histone-lysine N-methyltransferase EZH2 (Homo sapiens); assay: PROTAC activity at CRBN E3 ligase/EZH2 in PRC2 complex in human WSUDLCL2 cells assessed as reduction in EZH2 level at 2.5 uM measured after 48 hrs by Western blot analysis; assay type: cell-based
Procedure, shortened: (§1)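 WSU-DLCL-2 cells exposed 48 h to PROTAC or control analogues at 2.5 μM, with thalidomide and EPZ6438 at 10 μM; PRC2 subunit levels then read by western blot.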

[4] = biological target: T1, Protein cereblon/Histone-lysine N-methyltransferase EZH2 (Homo sapiens); assay: PROTAC activity at CRBN E3 ligase/EZH2 in PRC2 complex in human WSUDLCL2 cells assessed as reduction in SUZ12 level at 2.5 uM measured after 48 hrs by Western blot analysis; assay type: cell-based
Procedure, shortened: as §1

[5] = biological target: T1, Protein cereblon/Histone-lysine N-methyltransferase EZH2 (Homo sapiens); assay: PROTAC activity at CRBN E3 ligase/EZH2 in PRC2 complex in human WSUDLCL2 cells assessed as reduction in EED level at 2.5 uM measured after 48 hrs by Western blot analysis; assay type: cell-based
Procedure, shortened: as §1

[6] = biological target: T1, Protein cereblon/Histone-lysine N-methyltransferase EZH2 (Homo sapiens); assay: PROTAC activity at CRBN E3 ligase/EZH2 in PRC2 complex in human WSUDLCL2 cells assessed as reduction in RbAp48 level at 2.5 uM measured after 48 hrs by Western blot analysis; assay type: cell-based
Procedure, shortened: as §1

[7] = tested on: A549; assay: Antiproliferative activity against EZH2-knockdown human A549 cells assessed as inhibition of cell growth at 10 uM treated for 9 days by optical microscopic analysis; assay type: functional, cell-based; settings: time 9.0 day
Procedure, shortened: (§2)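 Cells seeded at 5 × 10³ per well, grown 24 h, then exposed to compound at 10 μM for 9 days with medium refreshed. Cells were photographed and counted on days 1, 3, 5, 7 and 9. For lines 1-2, EZH2-targeting or control shRNA was induced in the cells. Mean SD of three independent experiments; t-test against control.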

[8] = tested on: NCI-H1299; assay: Antiproliferative activity against EZH2-knockdown human NCI-H1299 cells assessed as inhibition of cell growth at 10 uM treated for 9 days by optical microscopic analysis; assay type: functional, cell-based; settings: time 9.0 day
Procedure, shortened: as §2

T1 sequence (Q15910 whole entry, looked up): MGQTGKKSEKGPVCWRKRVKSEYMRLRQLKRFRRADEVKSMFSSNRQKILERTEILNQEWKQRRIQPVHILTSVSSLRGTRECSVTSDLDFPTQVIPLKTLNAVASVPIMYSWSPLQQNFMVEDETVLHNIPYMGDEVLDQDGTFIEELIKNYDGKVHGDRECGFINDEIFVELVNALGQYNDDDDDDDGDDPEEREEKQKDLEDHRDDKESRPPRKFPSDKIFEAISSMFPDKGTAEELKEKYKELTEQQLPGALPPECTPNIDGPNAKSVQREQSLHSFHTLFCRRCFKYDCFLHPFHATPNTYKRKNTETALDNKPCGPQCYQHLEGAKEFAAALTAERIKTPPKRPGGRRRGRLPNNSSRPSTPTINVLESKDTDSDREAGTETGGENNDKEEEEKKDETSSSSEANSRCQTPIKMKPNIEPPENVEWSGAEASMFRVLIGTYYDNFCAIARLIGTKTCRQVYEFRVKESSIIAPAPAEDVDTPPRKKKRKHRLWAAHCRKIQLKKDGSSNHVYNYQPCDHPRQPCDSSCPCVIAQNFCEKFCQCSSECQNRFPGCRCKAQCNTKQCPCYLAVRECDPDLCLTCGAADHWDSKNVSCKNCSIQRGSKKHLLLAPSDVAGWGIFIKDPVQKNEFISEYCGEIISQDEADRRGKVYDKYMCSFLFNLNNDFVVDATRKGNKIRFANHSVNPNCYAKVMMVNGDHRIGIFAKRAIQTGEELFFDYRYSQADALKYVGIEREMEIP
T1 sequence (Q96SW2 whole entry, looked up): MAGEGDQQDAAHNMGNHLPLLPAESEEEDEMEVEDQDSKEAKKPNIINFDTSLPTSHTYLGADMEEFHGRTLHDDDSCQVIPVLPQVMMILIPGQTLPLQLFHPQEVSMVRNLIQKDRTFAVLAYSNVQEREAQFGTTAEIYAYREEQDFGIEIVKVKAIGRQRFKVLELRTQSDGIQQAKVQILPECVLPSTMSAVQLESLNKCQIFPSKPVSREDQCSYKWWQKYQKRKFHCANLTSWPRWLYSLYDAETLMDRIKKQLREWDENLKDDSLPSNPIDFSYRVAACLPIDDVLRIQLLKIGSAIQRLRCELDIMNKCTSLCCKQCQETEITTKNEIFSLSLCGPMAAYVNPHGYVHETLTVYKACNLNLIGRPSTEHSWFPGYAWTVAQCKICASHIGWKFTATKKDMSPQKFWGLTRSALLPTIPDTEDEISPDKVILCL
Chain of Histone-lysine N-methyltransferase EZH2 (Q15910 whole entry): as the sequence (Q15910 whole entry, looked up) above

Question: With `CCN(c1cc(-c2ccc(CN3CCN(CCCCCCOc4cccc5c4C(=O)N(C4CCC(=O)NC4=O)C5=O)CC3)cc2)cc(C(=O)NCc2c(C)cc(C)[nH]c2=O)c1C)C1CCOCC1` (stereo unspecified) as the compound, how does the IC50 [1] read?
Answer: Its IC50 is 3.9 nM.

Question: For `CCN(c1cc(-c2ccc(CN3CCN(CCCCCCCCCOc4cccc5c4C(=O)N(C4CCC(=O)NC4=O)C5=O)CC3)cc2)cc(C(=O)NCc2c(C)cc(C)[nH]c2=O)c1C)C1CCOCC1` (stereo unspecified), which Activity [2] is on record?
Answer: The Activity was “Active”.

Question: And the IC50 [1]?
Answer: Its IC50 is 15 nM.

Question: With `CC[C@H](C)n1cc(C)c2c(C(=O)NCc3c(C)cc(C)[nH]c3=O)cc(-c3ccc(N4CCN(CCCCCCCCCOc5cccc6c5C(=O)N(C5CCC(=O)NC5=O)C6=O)CC4)nc3)cc21` (stereo partly specified) as the compound, how does the Activity [2] read?
Answer: Its Activity is “Active”.

Question: And the IC50 [1]?
Answer: The IC50 was 16 nM.

Question: With `CCN(c1cc(-c2ccc(CN3CCN(CCCCCCCCCCCCOc4cccc5c4C(=O)N(C4CCC(=O)NC4=O)C5=O)CC3)cc2)cc(C(=O)NCc2c(C)cc(C)[nH]c2=O)c1C)C1CCOCC1` (stereo unspecified) as the compound, how does the IC50 [1] read?
Answer: Its IC50 is 53 nM.

Question: How did the IC50 [1] turn out when `CCN(c1cc(-c2ccc(CN3CCN(CCCCCCCOc4cccc5c4C(=O)N(C4CCC(=O)N(C)C4=O)C5=O)CC3)cc2)cc(C(=O)NCc2c(C)cc(C)[nH]c2=O)c1C)C1CCOCC1` (stereo unspecified) was run?
Answer: The IC50 was 1.93 nM.

Question: What about the Activity [3] of the same compound?
Answer: The Activity was “inactive”.

Question: What about the Activity [4] of the same compound?
Answer: Its Activity is “inactive”.

Question: What about the Activity [5] of the same compound?
Answer: Its Activity is “inactive”.

Question: And the Activity [6]?
Answer: The Activity was “inactive”.

Question: And the Activity [7]?
Answer: Its Activity is “inactive”.

Question: What about the Activity [8] of the same compound?
Answer: The Activity was “inactive”.

Question: For `CC[C@H](C)n1cc(C)c2c(C(=O)NCc3c(C)cc(C)[nH]c3=O)cc(-c3ccc(N4CCN(CCCCOc5cccc6c5C(=O)N(C5CCC(=O)NC5=O)C6=O)CC4)nc3)cc21` (stereo partly specified), which IC50 [1] is on record?
Answer: Its IC50 is 5.5 nM.

Question: With `CC[C@H](C)n1cc(C)c2c(C(=O)NCc3c(C)cc(C)[nH]c3=O)cc(-c3ccc(N4CCN(CCCCCCOc5cccc6c5C(=O)N(C5CCC(=O)NC5=O)C6=O)CC4)nc3)cc21` (stereo partly specified) as the compound, how does the IC50 [1] read?
Answer: Its IC50 is 4 nM.

Question: How did the Activity [2] turn out when `CCN(c1cc(-c2ccc(CN3CCN(CCCCCCCCCCOc4cccc5c4C(=O)N(C4CCC(=O)NC4=O)C5=O)CC3)cc2)cc(C(=O)NCc2c(C)cc(C)[nH]c2=O)c1C)C1CCOCC1` (stereo unspecified) was run?
Answer: The Activity was “Active”.

Question: What about the IC50 [1] of the same compound?
Answer: Its IC50 is 17 nM.

Question: What does the source list for `CCN(c1cc(-c2ccc(CN3CCN(CCCCCCCCOc4cccc5c4C(=O)N(C4CCC(=O)NC4=O)C5=O)CC3)cc2)cc(C(=O)NCc2c(C)cc(C)[nH]c2=O)c1C)C1CCOCC1` (stereo unspecified)?
Answer: Activity [2]: Active; IC50 [1]: 3.4 nM

Question: `CC[C@H](C)n1cc(C)c2c(C(=O)NCc3c(C)cc(C)[nH]c3=O)cc(-c3ccc(N4CCN(CCCCCCCCOc5cccc6c5C(=O)N(C5CCC(=O)NC5=O)C6=O)CC4)nc3)cc21` (stereo partly specified) was tested. Which Activity [2] did it give?
Answer: The Activity was “Active”.

Question: And the IC50 [1]?
Answer: Its IC50 is 7.3 nM.
